Measurements as given in the EternaBench riboswitch data.

Tested on: MS2 coat protein
Test: apparent Kd, MS2 coat protein; higher = weaker binding; RNA-MaP array; FMN 200 µM where present
How it was run: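 Stalled E. coli RNA polymerase transcribed each design on Illumina sequencing-chip clusters. The clusters were titrated with SNAP-549-labelled MS2 coat protein, starting at 0.7 or 1.5 nM and doubling up to 3 µM, first without ligand and then with constant ligand, in 100 mM Tris-HCl pH 7.5, 80 mM KCl, 4 mM MgCl2, BSA, DTT, yeast tRNA and Tween-20. Green signal was normalised to red-channel RNA signal and to the control-cluster median Fmax. The apparent Kd is the median of filtered binding-curve fits made for each cluster.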

[1] = designed as: OFF switch for flavin mononucleotide, no ligand
[2] = ligand present: flavin mononucleotide, designed as: OFF switch for flavin mononucleotide
[3] = designed as: ON switch for flavin mononucleotide, no ligand
[4] = ligand present: flavin mononucleotide, designed as: ON switch for flavin mononucleotide

AAACAGCGAAGAUAAUAAUGAAUACAUGAGGAUCACCCAUGUAAGGAUAUCGUCAGGAAUACUGACGAGAAGGUACAUACGCUG
apparent Kd [1]: 16 nM | apparent Kd [2]: 22.4 nM

AAAUUUAACGAAGGAUAUGGUUACAUGAGGAUCACCCAUGUAUAUUUUGUGAUCUUGUUUAAGUUCCAGAAGGUCGUAUACAUA
apparent Kd [1]: 74.1 nM | apparent Kd [2]: 294 nM

AGCACGAAAGUGCAACGAUGUACGAGAAGGACAUGAGGAUCACCCAUGUAUGCAGUAACUGCUAUGUAGGAUAUCGUACAUCGA
apparent Kd [1]: 7.57 nM | apparent Kd [2]: 9.94 nM

AGGAUCCUAUCAAGACAAAUGUACAUGAGGAUCACCCAUGUGCAGGAUAUAGCUAGUUACGGUGGUUAGAAGGGCACGCCAAAA
apparent Kd [1]: 8.98 nM | apparent Kd [2]: 13.3 nM

UUUUAAUAAGAGAAGGAGGACUUCAUGAGGAUCACCCAUGUGUUAGUACUUAGGAUAUUUAAUAACAUGAGGAUCACCCAUGUC
apparent Kd [3]: 44.1 nM | apparent Kd [4]: 43 nM

GAUUAACAUGAGGAUCACCCAUGUGAGGAUAUGAACUAGACCACUUACCCGAUAUUGUUCAGAAGGCGCAUUCU
apparent Kd [1]: 34.1 nM | apparent Kd [2]: 39.5 nM

GGAGACCUCACAGGAUAUGCUGGACUUUGUCCAGCAGAAGGGUGGAAACAUGAGGAUCACCCAUGUAUGGUCUCCAAAUUUAAU
apparent Kd [3]: 89 nM | apparent Kd [4]: 8.74 nM

GGGUACAUCGGAGGAUAUCAUGUAAAUACAUGAGGAUCACCCAUGUCGAUGGAGACAUCGGAGAUUUAGAAGGCCGAUGUACCG
apparent Kd [3]: 158 nM | apparent Kd [4]: 201 nM

GUAGGCGACCAGAAGGGUGACAUGAGGAUCACCCAUGUAGAUGUGUUCCCGCUUGGGAGCCGUCCACAGGAUAUGGUUGCUUAG
apparent Kd [3]: 66.5 nM | apparent Kd [4]: 42.5 nM

CUGAUGUUAGGAUAUCAGGUUGCGCGCGAAGGCGCGCGGCAUGAGAAGGAACAUGAGGAUCACCCAUGUGACGA
apparent Kd [1]: 39.7 nM | apparent Kd [2]: 148 nM

UCCUCGAUGUAGAAGGCCGCGUCCGGCUCACGCGGAGGAUAUACAUGAGGAUCACCCAUGUGUCUGUGCCUUAUAUGGUACGGA
apparent Kd [1]: 111 nM | apparent Kd [2]: 10.5 nM

GUGUACUGAGGAUAUGCUGGAAUCUAGCGAAGCUAGGUUCCACAUGAGGAUCACCCAUGUAGAAGGCGGUACAC
apparent Kd [1]: 34.2 nM | apparent Kd [2]: 13.7 nM

AUCUGCUCGUCAGGAUAUACGUCACUGCGUCAGCAGUGUGGUAAGAUCACAUGAGGAUCACCCAUGUAGAAGGGACGAGCUGAU
apparent Kd [1]: 12.9 nM | apparent Kd [2]: 268 nM

CUGUACAUAUCAGGAUAUCUAUUUCCUACAUGAGGAUCACCCAUGUAGGUGAUCACCCAAGUAAAGGAGAAGGGAUAUGUAUAG
apparent Kd [3]: 66.4 nM | apparent Kd [4]: 23.7 nM

ACAUGAGGAUCACCCAUGUGAAAACAAUGGCUGACACAGAGAUAGGAUAUAUGUGCAUAUCAAACAUAGAAGGGUCAUAACUGG
apparent Kd [1]: 50 nM | apparent Kd [2]: 50.6 nM

UUCAGGGAUCAAGGAUAUCUAUAUUCAUGAGGACAUGAGGAUCACCCAUGUUGAUUACCCAUGAGGGAGAAGGUGAACAUGAGG
apparent Kd [3]: 44.2 nM | apparent Kd [4]: 18.7 nM

GUUGCGUUUGUGAGGAUAUGCUGGUCCUUGGUUCGGCAGAAGGCACAUGAGGAUCACCCAUGUGGUGUCGUUCC
apparent Kd [1]: 14.2 nM | apparent Kd [2]: 22.4 nM

UUUACAUGAGGAUCACCCAUGUUUAGAAAGAUUGGUUUAGGUGAGGAUAUACAUGAUAAUGAAUUGUAGAAGGCACUGGGUACA
apparent Kd [3]: 30.1 nM | apparent Kd [4]: 24 nM

GCGAUUUUGUAGAAGGUACGUGAUUAGACAAAGUAAGGAUAUACUGACAUGAGGAUCACCCAUGUAUUAAUAGUUAACAGUCGC
apparent Kd [3]: 25.4 nM | apparent Kd [4]: 14.9 nM

AGCUAAAACGAAGGAUAUACAAACAUGAGGAUCACCCAUGUAUACAUGAUUUAUUGUGAUCACAUGUAGAAGGUCGUACUAACA
apparent Kd [3]: 958 nM | apparent Kd [4]: 225 nM

AAAUAAACUACCAAGAUAUCCUCACAUGAGGAUCACCCAUGUCAGGAUAUUUGUCCUAAAAGGACAGAGAAGGGACGUGGUAGA
apparent Kd [1]: 6.24 nM | apparent Kd [2]: 14.8 nM

UUAAUUAUACAAGGAUAUCUAUUGUUCUUUCGACAUACAUGAGGAUCACCCAUGUUAAUAUAUAUAGAGAAGGUGUAUUUUCAG
apparent Kd [3]: 42.2 nM | apparent Kd [4]: 26.3 nM

CCAGCUCGUGUUAGGAUAUCCAAGCUGCGGCUGGUGGAGAAGGGACAUGAGGAUCACCCAUGUAAUAAAGAAAA
apparent Kd [1]: 26.4 nM | apparent Kd [2]: 31.9 nM

AAUUGACACGUAGGAUAUCGAACUAUAUUAACACGAGAAGGACGUACAUGAGGAUCACCCAUGUUUAAUGGAGUAGAUAAGUUG
apparent Kd [1]: 144 nM | apparent Kd [2]: 283 nM

AUAAUUUUAUAUAUCUUUUUUAUCAGAAGGCAUAACAUGAGGAUCACCCAUGUAUAUUAUAGUUAUGAGGAUAUGAUUUAGUUA
apparent Kd [1]: 10.2 nM | apparent Kd [2]: 11.4 nM

AGUUGGCGAGGAUAUACAUGAGGAUCACCCAUGUGAAGAAGAAUAGUGAGGAAGAAAAGUAGAAGGCGCUGACA
apparent Kd [1]: 47 nM | apparent Kd [2]: 260 nM

AUCAGCUCGUCAGGAUAUACGUCACUGCGUCAGCAGUGUGGUAAGAUCACAUGAGGAUCACCCAUGUAGAAGGGACGAGCCGAU
apparent Kd [1]: 13.2 nM | apparent Kd [2]: 306 nM

UUAUUUAGGUAGGAUAUCGAUACUAAUUACUAUCGAGAAGGGUCUACAUGAGGAUCACCCAUGUUAGCAUGUUU
apparent Kd [1]: 27.2 nM | apparent Kd [2]: 25.5 nM

AAAAAGCGAGGAUAUACAUGAGGAUCACCCAUGUCAAAAGGUAAGACCGCAGAAAAAAGUAGAAGGCGCAAAAA
apparent Kd [1]: 63 nM | apparent Kd [2]: 137 nM

UUUUUGUCAGGAUAUGACUAGAUGCACGUUAGUGUGUUUACUUAGAAGGGACAUGAGGAUCACCCAUGUAUUCC
apparent Kd [1]: 28.9 nM | apparent Kd [2]: 24.1 nM

AGCUAGUCAGGAUAUACAAACAUGUCAAAAGACGUGAAGGGACAUGAGGAUCACCCAUGUAGAAGGGACUAGCA
apparent Kd [1]: 66.2 nM | apparent Kd [2]: 379 nM

GUUUUUGCAUGAGGAUAUGCUCGCAUUUCAAGAGCAGAAGGUAUUUCUUUUGACAUGAGGAUCACCCAUGUAUUUAUCAUUGAA
apparent Kd [3]: 21 nM | apparent Kd [4]: 18.9 nM

UCGUACAUUCGAGGAUAUCGGUGAUUAAUAAUACGAGAAGGCGAUUUAAGGCAUAAAGCCUUAGACAUGAGGAUCACCCAUGUA
apparent Kd [3]: 107 nM | apparent Kd [4]: 70.5 nM

UAGCAGUGCGGGUAGGAUAUGUAGGGUGGUACAUGAGGAUCACCCAUGUAUCCACCCUUCGACCGGCAGAAGGGCCUGUCACUGC
apparent Kd [3]: 22 nM | apparent Kd [4]: 22.6 nM

CCGUAGGGAGGAUAUCCAAUAUAUGACAUGAGGAUCACCCAUGUUUCCACUCGUACCUCCGGAGAAGGCCCAUCCC
apparent Kd [1]: 24.9 nM | apparent Kd [2]: 22.3 nM

AUUAUUUAUAGUUAUUGGUAUUUGACAGAAGGUGAAAGUGUCACAUGAGGAUCACCCAUGUUCUUCAAGGAUAUGUUGGUAUAC
apparent Kd [3]: 66.1 nM | apparent Kd [4]: 11.8 nM

GGGUACAUCGGAGGAUAUCAUGUAAAUACAUGAGGAUCACCCAUGUCGAUGGAGACAUCGGAAAUUGAGAAGGCCGAUGUACCG
apparent Kd [3]: 16.9 nM | apparent Kd [4]: 4.87 nM

CGGCGCUGUCGAGAGGAUAUGCGGUGAUGGACAUGAGGAUCACCCAUGUUAGCGAUAGCAUCACGGUAGAAGGCUCCACAGCCGU
apparent Kd [3]: 31.8 nM | apparent Kd [4]: 13 nM

GGUGCGUUUGUGAGGAUAUGCUGGUCCUUGGUUCGGCAGAAGGCACAUGAGGAUCACCCAUGUGGUGUCGUACC
apparent Kd [1]: 16.7 nM | apparent Kd [2]: 48.8 nM

CGGAAAAGGUAGGAUAUGCUAGACGAAAGUCUAGCAGAAGGACCUACAUGAGGAUCACCCAUGUGUCCAAUCCG
apparent Kd [1]: 56.3 nM | apparent Kd [2]: 24.7 nM

UUGUACGUCGUAGGAUAUGUAGGAUAUUCCUACAUGAGGAUCACCCAUGUUGACAUGGAAGAAGGACAGAAGGACGAUGUCCAU
apparent Kd [3]: 429 nM | apparent Kd [4]: 7.83 nM

UUUUAACAUGAGGAUCACCCAUGUGAGGAUAUCGAAAUUUAUAUUAAUAUUAAUUUUACGAGAAGGCACAUUUU
apparent Kd [1]: 112 nM | apparent Kd [2]: 100 nM

UAUUCACAUGAGGAUCACCCAUGUAGAAGGCCGAGCCUGGCCACGGUUACAAGCCGUGGAGAGCCGGAGGAUAUACAGCUGGUG
apparent Kd [1]: 140 nM | apparent Kd [2]: 27.8 nM

CUCAGCAAGGAAGGAUAUGGGUUUUCGCACAUGAGGAUCACCCAUGUCGCAGUCCCUACGGGAUCCCAGAAGGUCUAUGCGUGG
apparent Kd [3]: 260 nM | apparent Kd [4]: 16.3 nM

GCAUUGAUAACAGGAUAUAUGAGUCCUACAUGAGGAUCACCCAUGUAGGUGAUCAGCCGUGAUUAGUAGAAGGGUUAUCAAUGC
apparent Kd [3]: 13 nM | apparent Kd [4]: 5.99 nM

AAUAACAGAGGAUAUACUGUUUUAUGUGUUUGUUAUUUUAAACAUGAGGAUCACCCAUGUAGAAGGCUGAAUAA
apparent Kd [1]: 22.5 nM | apparent Kd [2]: 21.7 nM

UCAUGGUAGCAGGAUAUGCUAUUUAUUUUUUAUGCAGAAGGGCUUACAUGAGGAUCACCCAUGUGUUAGGUUUA
apparent Kd [1]: 113 nM | apparent Kd [2]: 25.2 nM

GGAGCACACCUUAACAUGAGGAUCACCCAUGUCAAAAGACAUGAGGAUAUGGAUCCGAAAAGGAUCCAGAAGGCAUGGUGCUCC
apparent Kd [3]: 188 nM | apparent Kd [4]: 11.9 nM

GAAUAAUUGAUCCAAUUUUACAACAUGAGGAUCACCCAUGUGCAGGAUAUCGUGAAAGUUAAAUACGAGAAGGGCAAGAACUGU
apparent Kd [1]: 220 nM | apparent Kd [2]: 344 nM

UUUUCCAAUCAAGGAUAUGUAUUAAAGAUUUGAAAACAUGAGGAUCACCCAUGUAUAUGGUGGGAACAGAAGGUGAAUAAGUAA
apparent Kd [1]: 221 nM | apparent Kd [2]: 231 nM

ACCACGAUAGCGAUAUGAUCGAGAGAUCAUGUCGCUAUUUUUAGAAGGACAUGAGGAUCACCCAUGUAGGAUAUGGGACGUGGA
apparent Kd [3]: 24.7 nM | apparent Kd [4]: 10.3 nM

UUAUUUUUACAGAAGGUUUAAUAAUAUGUAUGAGAAGGAUAUGUAACAUGAGGAUCACCCAUGUUUUAUUUAUAUGAGGUUCGU
apparent Kd [1]: 15.3 nM | apparent Kd [2]: 12.5 nM

GGAAGAAUGAUACCUUUUUAUUACAUGAGGAUCACCCAUGUGCAGGAUAUCGAUUAUUAUAGUUUCGAGAAGGGCAAGAAUUGU
apparent Kd [1]: 19.7 nM | apparent Kd [2]: 52.4 nM

GUAGCACAAACAAAUGUAACAUGAGGAUCACCCAUGUGUUAUGAGGAUAUGGAUGUGAAGUUAAUCCAGAAGGCAUUAUGCUAC
apparent Kd [3]: 18.6 nM | apparent Kd [4]: 11.3 nM

UUGGACGUCGUAGGAUAUGUAGGAUAUUCCUACAUGAGGAUCACCCAUGUUGACAUGGAAGAAUGACAGAAGGACGAUGUCCAU
apparent Kd [3]: 712 nM | apparent Kd [4]: 11.8 nM
